Reference: ChEMBL document CHEMBL5247635 (Eur J Med Chem, 2022)

Columns and labels:
[1] = Cytotoxicity against human HepG2 cells assessed as reduction in cell proliferation treated for 24 hrs by crystal violet staining based analysis; assay type: toxicity
Trypanothione reductase [2] = biological target: T1, Trypanothione reductase (Leishmania infantum, UniProt A4HSF7); test: Inhibition of HIS-tagged recombinant Leishmania infantum TryR oxidoreductase activity expressed in Escherichia coli in the presence of NADPH by spectrophotometry based DTNB-coupled assay
T1 sequence (A4HSF7 whole entry): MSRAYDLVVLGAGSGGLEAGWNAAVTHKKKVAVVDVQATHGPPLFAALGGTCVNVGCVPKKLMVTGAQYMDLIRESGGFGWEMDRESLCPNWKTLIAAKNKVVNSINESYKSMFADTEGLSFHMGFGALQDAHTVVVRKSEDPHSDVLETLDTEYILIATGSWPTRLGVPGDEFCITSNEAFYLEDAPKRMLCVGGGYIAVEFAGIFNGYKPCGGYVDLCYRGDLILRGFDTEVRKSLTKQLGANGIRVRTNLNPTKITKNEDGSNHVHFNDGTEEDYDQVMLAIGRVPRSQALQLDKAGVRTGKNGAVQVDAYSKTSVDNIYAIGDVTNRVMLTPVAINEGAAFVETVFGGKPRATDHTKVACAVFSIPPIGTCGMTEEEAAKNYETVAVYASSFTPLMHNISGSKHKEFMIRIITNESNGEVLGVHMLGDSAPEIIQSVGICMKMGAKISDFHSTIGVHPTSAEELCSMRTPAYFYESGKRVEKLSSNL
Summary of the method: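 HIS-tagged LiTryR was used in a DTNB-coupled assay at 26 °C. Buffer: 40 mM HEPES pH 7.5, 1 mM EDTA, 30 µM NADP+, 25 µM DTNB, 150 µM NADPH, 1.75% DMSO. Standard runs used 1 µM TS2 and 7 nM enzyme; cross-species runs used 50 µM TS2 and 0.5 nM enzyme. Started with NADPH + TS2; TNB read at 412 nm. Compounds were screened at 75 µM first. Three independent experiments.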

Trypanothione reductase [3] = biological target: T1, Trypanothione reductase; test: Disruption of HIS-FLAG-tagged recombinant Leishmania infantum TryR dimerization expressed in Escherichia coli Rossetta BL21 (DE3) cells incubated for 16 hrs by ELISA analysis
Summary of the method: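 400 nM HIS-FLAG-tagged LiTryR (co-purified with HIS-tagged LiTryR as heterodimer) incubated with compound (3.1–75 μM) in 50 mM Tris pH 8.0, 300 mM NaCl, 16 h, 37 °C with vigorous shaking; centrifuged, supernatant captured on α-FLAG plates, detected with HRP-α-HIS antibody and o-phenylenediamine, A490. Signal normalized to DMSO; IC50 by nonlinear regression; triplicate, three independent experiments.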

Leishmania infantum [4] = test: Antileishmanial activity against Leishmania infantum MCAN/ES/89/IPZ229/1/89 axenic amastigotes assessed as reduction in parasite viability treated for 24 hrs by PI staining based flow cytometry; assay type: functional, organism-based; conditions: MCAN/ES/89/IPZ229/1/89, 24 h
Summary of the method: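 Axenic amastigotes were seeded from log-phase cultures at 10^5 parasites/mL in M199-based medium at pH 5.4. They were derived from promastigotes by 3 days at 37 °C. Compounds at 2.3–75 µM for 24 h at 37 °C. Viability read by propidium iodide flow cytometry. EC50 ± SE from three independent experiments, each in triplicate.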

[5] = Selectivity index, ratio of CC50 for human HepG2 cells to EC50 for Leishmania infantum MCAN/ES/89/IPZ229/1/89 axenic amastigotes; assay type: toxicity; conditions: read-out: Ratio CC50/EC50
Leishmania infantum [6] = test: Antileishmanial activity against GFP-expressing Leishmania infantum intracellular amastigotes infected in human THP-1 derived macrophage cells assessed as reduction in parasite viability measured for 72 hrs by resazurin/alamar blue fluorometric assay; assay type: functional, organism-based
Summary of the method: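 Human THP-1-derived macrophages infected with GFP-expressing L. infantum amastigotes; compounds at 2.3–75 µM, infected cells monitored for 72 h. EC50 ± SE from three independent experiments.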

[7] = Thermodynamic aqueous solubility of compound at 25 degreeC measured after 24 hrs by HPLC analysis; assay type: physicochemical; conditions: buffer, read-out: Therm_solubility
Summary of the method: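 Excess compound was suspended in water (pH 5.5), sonicated 10 min, equilibrated overnight at room temperature, and centrifuged. Supernatant was diluted and quantified by HPLC (UV 254 nm) against a five-point standard curve (10–500 µM).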

[8] = Cytotoxicity against human HepG2 cells assessed as reduction in cell proliferation measured after 72 hrs by crystal violet staining based analysis; assay type: toxicity
[9] = Selectivity index, ratio of CC50 for human HepG2 cells to EC50 for GFP-expressing Leishmania infantum intracellular amastigotes infected in human THP-1 derived macrophage cells; assay type: toxicity, cell-based; conditions: read-out: Ratio CC50/EC50
Trypanothione reductase [10] = biological target: Trypanothione reductase (Trypanosoma brucei brucei, UniProt P39051); test: Inhibition of HIS-tagged recombinant Trypanosoma brucei TryR oxidoreductase activity expressed in Escherichia coli in the presence of NADPH by spectrophotometry based DTNB-coupled assay
Trypanothione reductase (Trypanosoma brucei brucei, UniProt P39051), sequence (P39051 whole entry): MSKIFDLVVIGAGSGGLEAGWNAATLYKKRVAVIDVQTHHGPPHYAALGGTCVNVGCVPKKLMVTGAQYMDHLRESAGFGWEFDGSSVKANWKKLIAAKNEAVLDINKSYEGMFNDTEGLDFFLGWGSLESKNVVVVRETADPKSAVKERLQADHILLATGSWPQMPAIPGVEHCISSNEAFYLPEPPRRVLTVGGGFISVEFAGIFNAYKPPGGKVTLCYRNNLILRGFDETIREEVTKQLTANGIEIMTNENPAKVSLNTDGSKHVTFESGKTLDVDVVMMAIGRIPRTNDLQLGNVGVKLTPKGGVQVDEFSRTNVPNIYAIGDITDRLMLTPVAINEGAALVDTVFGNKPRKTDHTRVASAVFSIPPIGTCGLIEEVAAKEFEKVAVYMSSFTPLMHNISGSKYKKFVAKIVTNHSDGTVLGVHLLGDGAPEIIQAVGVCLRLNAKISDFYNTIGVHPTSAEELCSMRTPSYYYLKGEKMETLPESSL
Summary of the method: (§1)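 HIS-tagged TryR from each species was expressed in E. coli. Activity was read by DTNB-coupled assay at 26 °C in 40 mM HEPES pH 7.5, 1 mM EDTA, 30 µM NADP+, 25 µM DTNB, 150 µM NADPH, 1.75% DMSO. Conditions were 50 µM TS2 and 0.5 nM enzyme; reaction started with NADPH + TS2. TNB absorbance at 412 nm. Three independent experiments.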

Trypanothione reductase [11] = biological target: Trypanothione reductase (Trypanosoma cruzi, UniProt P28593); test: Inhibition of HIS-tagged recombinant Trypanosoma cruzi TryR oxidoreductase activity expressed in Escherichia coli in the presence of NADPH by spectrophotometry based DTNB-coupled assay; summary of the method: as §1
Trypanothione reductase (Trypanosoma cruzi, UniProt P28593), sequence (P28593 whole entry): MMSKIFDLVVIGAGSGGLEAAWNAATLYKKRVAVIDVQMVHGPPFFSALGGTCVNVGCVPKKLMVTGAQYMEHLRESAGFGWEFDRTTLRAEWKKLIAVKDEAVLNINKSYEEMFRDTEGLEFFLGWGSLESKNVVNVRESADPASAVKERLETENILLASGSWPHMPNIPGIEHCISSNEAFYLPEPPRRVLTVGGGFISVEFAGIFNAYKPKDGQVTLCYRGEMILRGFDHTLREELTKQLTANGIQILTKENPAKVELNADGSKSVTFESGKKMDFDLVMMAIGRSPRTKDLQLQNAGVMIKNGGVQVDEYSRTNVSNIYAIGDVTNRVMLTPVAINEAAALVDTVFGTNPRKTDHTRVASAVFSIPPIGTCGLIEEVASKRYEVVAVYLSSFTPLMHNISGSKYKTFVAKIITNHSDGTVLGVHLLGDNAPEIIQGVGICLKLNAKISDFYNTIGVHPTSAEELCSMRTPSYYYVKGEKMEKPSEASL

Trypanothione reductase [12] = biological target: Trypanothione reductase (Trypanosoma congolense, UniProt P13110); test: Inhibition of HIS-tagged recombinant Trypanosoma congolense TryR oxidoreductase activity expressed in Escherichia coli in the presence of NADPH by spectrophotometry based DTNB-coupled assay; summary of the method: as §1
Trypanothione reductase (Trypanosoma congolense, UniProt P13110), sequence (P13110 whole entry): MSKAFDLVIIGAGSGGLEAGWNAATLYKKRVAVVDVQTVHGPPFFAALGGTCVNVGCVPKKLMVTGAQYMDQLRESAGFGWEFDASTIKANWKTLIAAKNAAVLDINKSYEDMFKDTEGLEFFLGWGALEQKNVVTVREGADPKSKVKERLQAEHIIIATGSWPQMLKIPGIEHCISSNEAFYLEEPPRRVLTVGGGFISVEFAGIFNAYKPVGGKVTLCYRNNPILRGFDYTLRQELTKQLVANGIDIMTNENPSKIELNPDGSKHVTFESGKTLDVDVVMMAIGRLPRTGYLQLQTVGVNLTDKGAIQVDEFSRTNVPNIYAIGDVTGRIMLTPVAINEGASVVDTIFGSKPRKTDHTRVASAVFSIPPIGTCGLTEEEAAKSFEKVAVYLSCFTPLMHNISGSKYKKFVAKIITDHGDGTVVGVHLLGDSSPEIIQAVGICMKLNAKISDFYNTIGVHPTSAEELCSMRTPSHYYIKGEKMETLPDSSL

Compound	CC50 at 24 h [1] [µM]	IC50 (Trypanothione reductase [2]) [µM]	IC50 (Trypanothione reductase [3]) [µM]	EC50 (Leishmania infantum [4]) [µM]	selectivity ratio [5]	EC50 (Leishmania infantum [6]) [µM]	solubility thermodynamic at 24 h [7] [µg/mL]	CC50 at 72 h [8] [µM]	selectivity ratio [9]	IC50 (Trypanothione reductase [10]) [µM]	IC50 (Trypanothione reductase [11]) [µM]	IC50 (Trypanothione reductase [12]) [µM]
C[n+]1nn(-c2ccc(-c3nc(CCc4ccc(Oc5ccccc5)cc4)c(-c4ccccc4)s3)c(OCCN3CCNC3=O)c2)cc1CCCCN	35.2	7.8	> 75	8.9	4	–	–	–	–	–	–	–
NCCCCc1cn(-c2ccc(-c3nc(CCc4ccccc4)cs3)c(OCCN3CCNC3=O)c2)nn1.O=C(O)C(F)(F)F	–	–	–	–	–	29.4	6400	27.8	< 1	–	–	–
C[n+]1nn(-c2ccc(-c3nc(-c4ccccc4)c(-c4ccccc4)s3)c(OCCN3CCNC3=O)c2)cc1CCCCN	> 75	3.9	–	12.9	> 5.8	73.8	–	> 75	–	–	–	–
NCCCCc1cn(-c2ccc(-c3nc(CCc4ccc(-c5ccccc5)cc4)cs3)c(OCCN3CCNC3=O)c2)nn1.O=C(O)C(F)(F)F	–	–	–	–	–	52.1	200	40.5	< 1	–	–	–
C[n+]1nn(-c2ccc(-c3nc(CCc4ccccc4)cs3)c(OCCN3CCNC3=O)c2)cc1CCCN	> 75	42	–	> 75	< 1	–	–	–	–	–	–	–
NCCCCc1cn(-c2ccc(-c3nc(CCc4cccc5ccccc45)cs3)c(OCCN3CCNC3=O)c2)nn1.O=C(O)C(F)(F)F	–	–	–	–	–	> 75	2100	> 29	< 1	–	–	–
CC[n+]1nn(-c2ccc(-c3nc(CCc4ccc(-c5ccccc5)cc4)cs3)c(OCCN3CCNC3=O)c2)cc1CCCCN	> 75	–	56.9	14	> 5.6	10	–	63.8	6.4	–	–	–
C[n+]1nn(-c2ccc(-c3nc(CCc4ccc(-c5ccccc5)cc4)c(-c4ccccc4)s3)c(OCCN3CCNC3=O)c2)cc1CCCCN	46.5	6.8	> 75	6	7.8	24.2	–	54.5	2.2	–	–	–
C[n+]1nn(-c2ccc(-c3nc(CCc4ccc5ccccc5c4)cs3)c(OCCN3CCNC3=O)c2)cc1CCCCN.O=C(O)C(F)(F)F.O=S(=O)([O-])C(F)(F)F	> 75	–	> 75	12.9	> 5.8	27	23500	> 75	> 2.8	5.1	9.2	4.2
COc1cc(-n2cc(CCCCN)[n+](C)n2)ccc1-c1nc(CCc2ccccc2)cs1	> 75	18.3	> 75	20	> 3.8	–	–	–	–	–	–	–
C[n+]1nn(-c2ccc(-c3nc(CCc4ccc(-c5ccccc5)cc4)cs3)c(OCCN3CCNC3=O)c2)cc1CCCN.O=C(O)C(F)(F)F.O=S(=O)([O-])C(F)(F)F	> 75	–	45.4	4.8	> 15.6	7.3	21600	> 75	> 10.3	–	–	–
C[n+]1nn(-c2ccc(-c3nc(CCC4Cc5ccccc5O4)cs3)c(OCCN3CCNC3=O)c2)cc1CCCCN (stereo not given)	> 75	5.4	> 75	> 75	< 1	–	–	–	–	–	–	–
C[n+]1nn(-c2ccc(-c3nc(-c4ccccc4)cs3)c(OCCN3CCNC3=O)c2)cc1CCCCN	> 75	20.3	–	62.4	> 1.2	–	–	–	–	–	–	–
CCCCCCCCCCCCCCCCOP(=O)([O-])OCC[N+](C)(C)C [MILTEFOSINE]	–	–	–	–	–	0.6	–	> 75	> 125	–	–	–
C[n+]1nn(-c2ccc(-c3nc(-c4ccc(Oc5ccccc5)cc4)c(-c4ccccc4)s3)c(OCCN3CCNC3=O)c2)cc1CCCCN	> 75	4.2	> 75	12.2	> 6.1	15	–	42.6	2.8	–	–	–
COc1cc(-n2cc(CCCCN)[n+](C)n2)ccc1-c1nc(CCc2ccc(-c3ccccc3)cc2)cs1	35.9	5.5	> 75	7.6	4.7	–	–	–	–	–	–	–
NCCCc1cn(-c2ccc(-c3nc(CCc4ccc(-c5ccccc5)cc4)cs3)c(OCCN3CCNC3=O)c2)nn1.O=C(O)C(F)(F)F	–	–	–	–	–	> 75	2800	37.3	< 1	–	–	–
C[n+]1nn(-c2ccc(-c3nc(CCc4ccccc4)cs3)c(OCC3CCNCC3)c2)cc1CCCCN	> 75	2.1	> 75	28.4	> 2.6	–	–	–	–	–	–	–
NCCCCc1cn(-c2ccc(-c3nc(-c4ccccc4)c(-c4ccccc4)s3)c(OCCN3CCNC3=O)c2)nn1	–	–	–	–	–	24.2	–	> 75	> 3.1	–	–	–
C[n+]1nn(-c2ccc(-c3nc(CCc4ccccc4)cs3)c(OCCC3CCNCC3)c2)cc1CCCCN	> 75	2.2	–	> 75	< 1	–	–	–	–	–	–	–
C[n+]1nn(-c2ccc(-c3nc(-c4ccc(-c5ccccc5)cc4)c(-c4ccccc4)s3)c(OCCN3CCNC3=O)c2)cc1CCCCN	> 75	4	> 75	6.4	> 12.3	14.1	–	34.5	2.4	–	–	–
